Reference: ChEMBL document CHEMBL1955724, “Synthesis, antimicrobial and anticancer activities of a novel series of diphenyl 1-(pyridin-3-yl)ethylphosphonates” (Bioorg Med Chem, 2012)
In brackets after ≈: the same amount, converted by molar mass.

Experiments:
Bacillus subtilis [1] = experiment: Antibacterial activity against Bacillus subtilis PC1219 after 24 to 48 hrs by agar disc diffusion method; format: functional
Method in brief: (§1)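 Filter-paper discs (5 mm) were impregnated with compound in DMSO at […]. Nutrient agar was seeded with 100 µL inoculum: 5 × 10^5 for bacteria, 4 × 10^4 for yeasts. Controls were ciprofloxacin discs for bacteria, amphotericin B discs for yeasts, and DMSO blanks. Plates were held at 37 °C for 24–48 h; zone diameter (mm) given as triplicate mean ± SD.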

[2] = Ratio of IC50 for human HepG2 cells to LD50 for Artemia salina
HepG2 = experiment: Cytotoxicity against human HepG2 cells after 72 hrs by sulforhodamine B assay; format: functional, cell-based; conditions: HepG2, 72 h
Staphylococcus aureus [3] = experiment: Antibacterial activity against Staphylococcus aureus ATCC 25292 at 10 mg after 24 to 48 hrs by agar well diffusion method; format: functional; conditions: read-out: DIZ
Method in brief: (§2)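 Cut-plug well assay: each well filled with 10 mg of powdered compound. Bacteria were on nutrient agar (peptone, beef extract, NaCl) at pH 7, and yeasts on Sabouraud agar (glucose, peptone) at pH 6.0. Plates were incubated at 30 °C for 24–48 h, and inhibition zone diameters were measured in triplicate.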

Saccharomyces cerevisiae [4] = experiment: Antifungal activity against Saccharomyces cerevisiae at 10 mg after 24 to 48 hrs by agar well diffusion method; format: functional; conditions: read-out: DIZ; method in brief: as §2
MCF7 = experiment: Cytotoxicity against human MCF7 cells after 72 hrs by sulforhodamine B assay; format: functional, cell-based; conditions: MCF7, 72 h
Escherichia coli [5] = experiment: Antibacterial activity against Escherichia coli NCIM2065 at 10 mg after 24 to 48 hrs by agar well diffusion method; format: functional; conditions: read-out: DIZ; method in brief: as §2
Candida albicans [6] = experiment: Antifungal activity against Candida albicans after 24 to 48 hrs by agar disc diffusion method; format: functional; method in brief: as §1
[7] = Ratio of IC50 for human MCF7 cells to LD50 for Artemia salina
Escherichia coli [8] = experiment: Antibacterial activity against Escherichia coli NCIM2065 after 24 to 48 hrs by agar disc diffusion method; format: functional; method in brief: as §1
[9] = Toxicity in Artemia salina assessed as mortality after 72 hrs; format: organism-based; conditions: in vivo, read-out: LD50
Method in brief: (§3)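 Artemia salina larvae, 20 per 5 mL saline vial, were exposed to compound at […]. Three replicates were run per concentration. Living larvae were counted after 72 h, with data as mean ± SD.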

Saccharomyces cerevisiae [10] = experiment: Antifungal activity against Saccharomyces cerevisiae after 24 to 48 hrs by agar disc diffusion method; format: functional; method in brief: as §1
Staphylococcus aureus [11] = experiment: Antibacterial activity against Staphylococcus aureus ATCC 25292 after 24 to 48 hrs by agar disc diffusion method; format: functional; method in brief: as §1
[12] = Toxicity in Artemia salina assessed as mortality at 1000 ug/mL after 72 hrs; format: organism-based; conditions: in vivo, read-out: Activity; method in brief: as §3
Bacillus subtilis [13] = experiment: Antibacterial activity against Bacillus subtilis PC1219 at 10 mg after 24 to 48 hrs by agar well diffusion method; format: functional; conditions: read-out: DIZ; method in brief: as §2
Candida albicans [14] = experiment: Antifungal activity against Candida albicans at 10 mg after 24 to 48 hrs by agar well diffusion method; format: functional; conditions: read-out: DIZ; method in brief: as §2
[15] = (§4) Toxicity in Artemia salina assessed as mortality at 100 ug/mL after 72 hrs; format: organism-based; conditions: in vivo, read-out: Activity; method in brief: as §3
Artemia salina = experiment: as §4; format: organism-based; conditions: in vivo, 72 h; method in brief: as §3

Row | SMILES | MIC (Bacillus subtilis [1]) | Ratio [2] | IC50 (HepG2) | zone of inhibition at 10000 µg/disc (Staphylococcus aureus [3]) | zone of inhibition at 10000 µg/disc (Saccharomyces cerevisiae [4]) | IC50 (MCF7) | zone of inhibition at 10000 µg/disc (Escherichia coli [5]) | MIC (Candida albicans [6]) | Ratio [7] | MIC (Escherichia coli [8]) | LC50 at 72 h [9] | MIC (Saccharomyces cerevisiae [10]) | MIC (Staphylococcus aureus [11]) | mortality at 72 h, 1000 ug/mL [12] | zone of inhibition at 10000 µg/disc (Bacillus subtilis [13]) | zone of inhibition at 10000 µg/disc (Candida albicans [14]) | mortality at 72 h, 100 ug/mL [15] | Activity (Artemia salina)
1 | CC(Nc1ccc(Cl)cc1)(c1cccnc1)P(=O)(Oc1ccccc1)Oc1ccccc1 (centres undefined) | 10 µg/mL (≈ 21.5 µM) | 0.415 | 15.8 µg/mL (≈ 34 µM) | 21 mm | 23 mm | 17.6 µg/mL (≈ 37.9 µM) | 20 mm | 10 µg/mL (≈ 21.5 µM) | 0.463 | 10 µg/mL (≈ 21.5 µM) | 38 µg/mL (≈ 81.7 µM) | 10 µg/mL (≈ 21.5 µM) | 10 µg/mL (≈ 21.5 µM) | 100% | 25 mm | 23 mm | 15% | –
2 | CC(Nc1ccccc1)(c1cccnc1)P(=O)(Oc1ccccc1)Oc1ccccc1 (centres undefined) | 10 µg/mL (≈ 23.2 µM) | 0.019 | 17.3 µg/mL (≈ 40.2 µM) | 12 mm | 14 mm | 18.2 µg/mL (≈ 42.3 µM) | 13 mm | 10 µg/mL (≈ 23.2 µM) | 0.02 | 100 µg/mL (≈ 232 µM) | 915 µg/mL (≈ 2130 µM) | 10 µg/mL (≈ 23.2 µM) | 10 µg/mL (≈ 23.2 µM) | 60% | 15 mm | 13 mm | – | Non-toxic
3 | Cc1ccc(NC(C)(c2cccnc2)P(=O)(Oc2ccccc2)Oc2ccccc2)cc1 (centres undefined) | 10 µg/mL (≈ 22.5 µM) | 0.16 | 13.3 µg/mL (≈ 29.9 µM) | 19 mm | 16 mm | 20.2 µg/mL (≈ 45.4 µM) | 22 mm | 10 µg/mL (≈ 22.5 µM) | 0.243 | 10 µg/mL (≈ 22.5 µM) | 83 µg/mL (≈ 187 µM) | 10 µg/mL (≈ 22.5 µM) | 50 µg/mL (≈ 112 µM) | 10% | 15 mm | 17 mm | – | –
4 | CC(Nc1ccc(O)cc1)(c1cccnc1)P(=O)(Oc1ccccc1)Oc1ccccc1 (centres undefined) | 10 µg/mL (≈ 22.4 µM) | 0.017 | 17.1 µg/mL (≈ 38.3 µM) | 21 mm | 16 mm | 19.6 µg/mL (≈ 43.9 µM) | 20 mm | 10 µg/mL (≈ 22.4 µM) | 0.02 | 10 µg/mL (≈ 22.4 µM) | 1000 µg/mL (≈ 2240 µM) | 10 µg/mL (≈ 22.4 µM) | 10 µg/mL (≈ 22.4 µM) | 60% | 20 mm | 15 mm | – | Non-toxic
5 | CC(NNc1ccccc1)(c1cccnc1)P(=O)(Oc1ccccc1)Oc1ccccc1 (centres undefined) | 10 µg/mL (≈ 22.4 µM) | 0.02 | 17.6 µg/mL (≈ 39.5 µM) | 28 mm | 27 mm | 19.4 µg/mL (≈ 43.6 µM) | 32 mm | 10 µg/mL (≈ 22.4 µM) | 0.023 | 10 µg/mL (≈ 22.4 µM) | 843 µg/mL (≈ 1890 µM) | 10 µg/mL (≈ 22.4 µM) | 10 µg/mL (≈ 22.4 µM) | 60% | 26 mm | 26 mm | – | Non-toxic
6 | C[C@@H]1[C@H](O)[C@@H](C)/C=C/C=C/C=C/C=C/C=C/C=C/C=C/[C@H](O[C@@H]2O[C@H](C)[C@@H](O)[C@H](N)[C@@H]2O)C[C@@H]2O[C@](O)(C[C@@H](O)C[C@@H](O)[C@H](O)CC[C@@H](O)C[C@@H](O)CC(=O)O[C@H]1C)C[C@H](O)[C@H]2C(=O)O [AMPHOTERICIN B] | – | – | – | – | – | – | – | 15 µg/mL (≈ 16.2 µM) | – | – | – | 15 µg/mL (≈ 16.2 µM) | – | – | – | – | – | –
7 | O=C(O)c1cn(C2CC2)c2cc(N3CCNCC3)c(F)cc2c1=O [CIPROFLOXACIN] | 5 µg/mL (≈ 15.1 µM) | – | – | – | – | – | – | – | – | 5 µg/mL (≈ 15.1 µM) | – | – | 5 µg/mL (≈ 15.1 µM) | – | – | – | – | –
